# From PubChem BioAssay
# HSV replic up: enhancers of HSV replication in host cells, fold increase, host cell viability | HSV replication augmentation in cells | AID 1956, 2009 | maximum fold increase | hit rate 0.005% among 220,000; in the data active means maximum fold increase above about 1.5; inconclusive means no clear call, values can overlap the other calls; tested in PC3 cells
# Mdm2 ligase inh: MDM2-luciferase reporter signal enhancers, primary screen, MDM2 E3 ligase inhibitor project, cell-based, luminescence, 1536-well; hit rate 0.11% among 210,000; AID 1230, 2008; signal enhancement, % at 5 µM; cell-based MDM2 ubiquitination luciferase reporter, 2 h; 0 = plate control, 100 = twice control, blank-subtracted; E3 ubiquitin-protein ligase Mdm2 (Homo sapiens), Q00987;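 active means signal enhancement of 30% or more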;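 further: luminescence tracks abundance of the self-degrading MDM2-luciferase fusion protein; higher signal means inhibition of MDM2 E3 ligase activity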
# Target sequence (Q00987 whole entry, looked up, the tested form may be a part): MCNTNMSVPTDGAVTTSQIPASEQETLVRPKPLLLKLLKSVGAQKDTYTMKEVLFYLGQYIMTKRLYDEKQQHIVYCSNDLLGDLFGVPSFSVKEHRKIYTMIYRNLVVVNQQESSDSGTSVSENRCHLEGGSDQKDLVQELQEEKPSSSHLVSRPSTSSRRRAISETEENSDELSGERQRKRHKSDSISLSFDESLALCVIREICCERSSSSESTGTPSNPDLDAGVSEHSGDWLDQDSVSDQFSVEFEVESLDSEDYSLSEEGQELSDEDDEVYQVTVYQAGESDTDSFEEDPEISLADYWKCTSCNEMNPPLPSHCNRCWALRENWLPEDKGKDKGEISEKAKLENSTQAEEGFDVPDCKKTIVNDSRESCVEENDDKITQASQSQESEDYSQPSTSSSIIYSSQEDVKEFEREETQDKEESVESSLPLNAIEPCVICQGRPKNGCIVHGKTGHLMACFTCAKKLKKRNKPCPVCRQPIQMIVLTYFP
#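 Test system: stable mammalian line carrying autodegrading MDM2–luciferase fusion reporter; quantity: 2000 cells in each well; times: 4 h cell settling then 2 h compound exposure, 37 °C; detection: luminescence with SteadyLite reagent, 15 min at room temperature; evaluation: percent signal gain over controls, blank-subtracted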
# HSF1 activator: HSF-1 activators, primary screen, NIH3T3-HGL cells, MG132 stress, luminescence, single point | NIH3T3-HGL HSF-1 luciferase reporter, 8 h; 100% = twice DMSO control signal | activation, % at 9 µM | hit rate 1.7% among 300,000 | AID 504408, 2011;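 active means mean replicate activation of at least 50% with a set share of replicates each reaching 50%; inconclusive means only one of those two conditions met; inactive means mean below 50% and too few replicates reaching it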;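 further: 0% = median of the neutral control wells and 100% = twice that signal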
# HSF1 inhib: HSF1 inhibitors in luciferase reporter cells, primary screen, cell-based, NIH3T3, luminescence; NIH3T3-HGL HSE-luciferase, MG132-induced, luminescence 8 h; stronger effect = lower value; activity change, negative = inhibition, % at 7.5 µM (by protocol); hit rate 0.77% among 300,000;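 active means more than half of replicate wells show activity change below -50%, luminescence cut by over half; inconclusive means some wells, but at most half, below -50%; inactive means no replicate well below -50%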;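 further: luciferase reports HSF-1 transcriptional activity via heat shock element; 0% = median of DMSO wells and -100% = zero luminescence signal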
# Hsp70 activator: Hsp70 transcriptional activators, primary screen, cell-based, HeLa, Hsp70 promoter luciferase, luminescence, 10 µM; activation, % at 10 µM; HeLa Hsp70 promoter luciferase reporter; scaled: vehicle 0, proteasome-inhibitor control 100%; AID 1203, 2008; hit rate 0.04% among 200,000;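 active means activation above the mean across all tested compounds plus 3 SD, cutoff set per campaign, cut at about 5.5% in these data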;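 further: 100% = MG132 at 30 µM as the positive control and 0% = DMSO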
# Rad51 HR inh: human RAD51 strand exchange inhibitors, primary screen, biochemical, fluorescence; hRad51 DNA strand exchange, fluorescence dequenching; DNA repair protein RAD51 homolog 1 (Homo sapiens), Q06609; AID 1385, 2008; hit rate 0.085% among 200,000; inhibition, % at 10 µM;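 active means inhibition above 40% at the single screening dose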;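 further: 0% = DMSO control wells and 100% = blanks with heterologous ssDNA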
#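 Material: Human Rad51 nucleoprotein filaments preassembled on unlabelled ssDNA | Also added: Labelled 47-mer dsDNA for strand exchange | Dosing: Single dose, 10 µM final compound | Schedule: 30-min compound preincubation and 15-min exchange, both room temperature | Technique: Fluorescence dequenching at 485/520 nm | Measure: Percent inhibition relative to plate controls and blanks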
# Numbers without * were called inactive; i = inactive; ? = inconclusive; nt = not tested or not shown; ! = not confirmed by another sample. A selection: hits, their analogues and other compounds. The true share with any hit is near 2.6%.
SMILES,HSV replic up,Mdm2 ligase inh,HSF1 activator,HSF1 inhib,Hsp70 activator,Rad51 HR inh
O=C(CSc1nc2cc(Cl)ccc2s1)NC1CCCc2ccccc21 (stereo not drawn),i,-4,14,5,0,-6
Cc1csc(NC(C)c2nc3cc(Cl)c(Cl)cc3n2CCCO)n1 (stereo not drawn),i,nt,6,7,nt,1
Cc1ccc(NC(=O)COC(=O)C2C3CC4OC(=O)C2C4C3)cc1 (stereo not drawn),nt,nt,0,-5,nt,nt
CCOc1ccc(NC(=O)CCCNC(=O)Cn2cnc3sc(C)c(C)c3c2=O)cc1,nt,nt,-70,-64*,nt,nt
CCCCOc1ccc(C2C(=O)N(C3CCCCC3)CC(=O)N2CC2CCCO2)cc1 (stereo not drawn),i,10,-63,-54*,0,nt
CC1(c2nnc(Cc3ccccc3)o2)CC(c2c(Cl)cccc2Cl)=NO1 (stereo not drawn),i,nt,2,-1,nt,-6
Cc1ccc2nc(COc3ccc(Cl)cc3)cc(=O)n2c1,i,-51,66*,45,0,-11
COc1ccc2cc(C(=O)CS(=O)(=O)c3ccccc3)c(=O)oc2c1,nt,nt,40,25,nt,nt
CC(C)(CCO)NC(=S)NC1CC2C=CC1C2 (stereo not drawn),i,-10,-3,-3,nt,20
COc1ccc(C(=O)/C=C/c2ccc(N3CCCCC3)c([N+](=O)[O-])c2)c(OC)c1,i,-8,68*,50,0,-11
COc1cc(/C=N/Nc2ccc(C(F)(F)F)cn2)ccc1O,i,-11,34,17,0,3
Cc1c(C(=O)C(=O)NCc2cccs2)c2ccccc2n1C,i,-7,-93,-92*,0,nt
CC(C)=C1SC(N2CCN(c3cccc(C(F)(F)F)c3)CC2)=NC1=O,i,30*,6,3,0,-1
O=C(Cc1ccc(Br)cc1)N1CCc2ccccc2C1,nt,nt,98*,69,nt,nt
c1ccc(CSc2nc3ccccc3[nH]2)cc1,i,-28,?,35,nt,6
C=CCSc1nnc2n(-c3ccccc3OC)c(=O)c3c4c(sc3n12)CCC4,i,-7,9,9,0,-5
COc1ccc(F)cc1C(=O)C1CCCN(C(=O)c2ccccc2N(C)C)C1 (stereo not drawn),nt,nt,5,5,nt,nt
O=C(N/N=C/c1ccco1)C1(O)c2ccccc2-c2ccccc21,i,-10,56*,14,nt,-15
Cc1ccc(C)c(NC(=O)CSc2nnc(CSc3nc(C)cc(C)n3)n2Cc2ccco2)c1,i,-19,66*,15,0,-3
Nc1ccc(C(=O)N/N=C\c2ccc(OC(=O)c3ccccc3Cl)cc2)cc1,nt,nt,1,4,nt,nt
COc1ccc(Cl)cc1S(=O)(=O)N1CCC(C(=O)NCCc2ccccc2)CC1,nt,nt,-84,-79*,nt,nt
CC(C)c1ccc(NC2(C#N)C(=O)Nc3ccccc32)cc1 (stereo not drawn),nt,4,-67,-61*,0,nt
O=c1c2ccccc2[nH]c(=S)n1CCN1CCCCC1,nt,nt,26,0,nt,nt
O=c1c(=NNc2ccccc2Cl)c(=O)c2ccccc12,i,-15,nt,nt,0,-7
O=C1CCC/C(=N\NC(=O)c2ccc(COc3ccccc3-c3ccccc3)cc2)C1,i,-2,72*,31,0,3
SMILES,HSV replic up,Mdm2 ligase inh,HSF1 activator,HSF1 inhib,Hsp70 activator,Rad51 HR inh
N#C/C(=C\C=C\c1ccccc1[N+](=O)[O-])C(=O)NC1CCCCC1,i,-8,82*,34,1,6
CN(Cc1ccccc1)S(=O)(=O)c1ccc(Cl)c(C(=O)O)c1,i,15,-14,-4,0,nt
CC1=CC(=O)C(C(C)C)=C/C1=N/OS(=O)(=O)c1ccccc1,i,-78,83*,53,nt,-9
CN(C)S(=O)(=O)c1cccc(NC(=O)COC(=O)/C=C/c2ccc([N+](=O)[O-])cc2)c1,i,20,63*,20,0,-6
Cc1c(CCC(=O)N[C@@H](CC(C)C)C(=O)O)c(=O)oc2cc3oc4c(c3cc12)CCCC4,nt,nt,4,-11,nt,nt
Cc1ccc(S(=O)(=O)N(C)C)cc1NC(=O)COC(=O)C1CC1,nt,nt,-3,-7,nt,nt
Nn1c(SCC(=O)NC2CCCc3ccccc32)nnc1-c1ccc(Cl)cc1Cl (stereo not drawn),i,-5,nt,nt,0,3
Nc1nnc(SCc2ccccc2Cl)s1,i,-12,7,3,0,2
Cc1cc(C)c(C#N)c(Nc2ccc(F)cc2)n1,nt,nt,1,-6,nt,nt
COc1ccccc1-c1nnc(-c2ccc(N3CCOCC3)cc2)o1,i,-7,59*,16,0,3
C/C(=N\NC(=O)C1=NNC(=O)C1C)c1cccs1 (stereo not drawn),i,6,1,-3,0,-2
CCOC(=O)c1ccc(N=c2sc(C(=O)OC)cc(=O)n2Cc2ccco2)cc1,i,-5,107*,89,1,-5
Cc1oc2ccc(OCc3cccc(Cl)c3)cc2c1C(=O)O,nt,nt,37,10,nt,nt
C/C(N)=C(/C#N)C(=O)COC(=O)c1cc(C)n(-c2ccc(F)cc2)c1C,i,9,84*,52,0,3
CCn1c(CNC(=O)Cc2ccc(OC)cc2)nnc1SCC(=O)c1ccc(Br)cc1,i,-16,45,22,0,-4
O=Cc1cccc(OC(=O)c2ccc(Cl)cc2Cl)c1,i,-14,64*,27,0,1
Cc1ccc(Cn2c(=N)c(C(=O)NC3CCCCC3)cc3c(=O)n4ccccc4nc32)cc1,nt,nt,8,4,nt,nt
COc1ccc(-c2csc(NC(=O)CSc3nc(C)cs3)n2)cc1,i,1,9,10,0,-2
CC[C@@H](C)[C@H](NC(=O)Cc1c(C)c2cc3c(C)c(C)oc3c(C)c2oc1=O)C(=O)O,nt,nt,-76,-70*,nt,nt
CCN1CCN(CCCNC(=O)c2ccc3c(Cl)c4c(nc3c2)CCCC4)CC1,nt,nt,97*,73,nt,nt
CC(C)(C)c1ccc(C(=O)O/N=C(\N)c2ccccn2)cc1,nt,nt,-90,-89*,nt,nt
CCC1CCC(NC(=O)Nc2cccc(OC)c2)CC1 (stereo not drawn),i,-3,62*,25,0,5
Cc1nc(-c2ccccn2)sc1C(=O)Nc1ccc(F)cc1F,i,-4,70*,40,0,5
Cc1cc(C(=O)CCl)c(C)n1CCc1ccc(Cl)cc1,i,nt,61*,41,0,nt
Cc1nc2cc(C(=O)N3c4ccccc4CC3C)ccc2s1 (stereo not drawn),i,10,46,1,0,4
